Results of several laboratories.

Structure (SMILES)	host	matrix	route	dose	setting	measurement	result
CCC[C@@](N)(CO)CCc1ccc(OCCCCCC(C)C)cc1	dog	plasma	oral	20 mg/kg	fed	Cmax	995 nM
Cl.Cl.O=C(CCN1CCCCC1)c1ccc(-c2ccc(C(=O)CCN3CCCCC3)cc2)cc1	Sprague-Dawley rat	plasma	oral	100 mg/kg		Tmax	45 min
Cc1nc([C@@](C)(CC2CC2)NC(=O)c2cc(OCC(F)(F)F)c(C3CC3)cn2)no1	C57BL/6 mouse	plasma	intravenous			clearance	11.8 mL/min/kg
CCN(CC)CCCC[C@H](NC(=O)[C@H](CC(C)C)NC(=O)[C@H](C)NC(=O)[C@H](Cc1ccccc1)NC(=O)c1ccc(C(C)(C)C)cc1)C(=O)N[C@@H](CO)C(=O)OC	male Swiss mouse	blood	intravenous	3 mg/kg		C0	10900 ng/mL
CN[C@H](CC(C)C)C(=O)N[C@H]1C(=O)N[C@@H](CC(N)=O)C(=O)N[C@H]2C(=O)NC3C(=O)N[C@H](C(=O)N[C@H](C(=O)NCCC[N+](C)(C)C)c4cc(O)cc(O)c4-c4cc3ccc4O)[C@H](O)c3ccc(c(Cl)c3)Oc3cc2cc(c3OC2OC(CO)C(O)[C@H](O)[C@@H]2O[C@H]2CC(C)(NCc3ccc(-c4ccc(Cl)cc4)cc3)[C@H](O)[C@H](C)O2)Oc2ccc(cc2Cl)[C@H]1O (some centres unmarked)	mouse	plasma	intravenous	10 mg/kg		clearance	2 mL/min/kg
C[C@]12CC[C@H](n3ccnc3)CC1=CC[C@@H]1[C@@H]2CC[C@]2(C)C(n3cnc4ccccc43)=CC[C@@H]12.Cl.Cl	male CD-1 mouse	plasma	intravenous	1 mg/kg		C0	603 ng/mL
Cc1ncc(C)n2nc(/C=C/c3nc(N4CCCC4)cc(N4CCOCC4)n3)nc12	male beagle dog	plasma	oral	0.3 mg/kg		Cmax	78 nM
O=C(Nc1cccnn1)N1CCN([C@@H]2CCOc3cc(C(F)(F)F)ccc32)CC1	male Sprague-Dawley rat	plasma	oral	3 mg/kg		Tmax	40.2 min
C[C@]12CC[C@H](O)CC1=CC[C@@H]1[C@@H]2CC[C@]2(C)C(n3cnc4ccccc43)=CC[C@@H]12.Cl	mouse	plasma	intravenous	1 mg/kg		C0	98.3 ng/mL
NC(=O)[C@@H]1CC(F)(F)CN1C(=O)c1ccc(N2CC(F)(F)C2)c(OCC2CC2)n1	C57BL/6 mouse	plasma	intravenous			clearance	28.5 mL/min/kg
N=c1c2c(-c3ccccc3)c(-c3ccccc3)n(Cc3ccccc3)c2ncn1[C@H]1CC[C@H](O)CC1	male beagle dog	plasma	oral	1 mg/kg	single dose	Cmax	81.5 ng/mL
